≈ marks a conversion by molar mass, not a printed value.
Legend:
Haemophilus influenzae [1] = assay: Compound was tested in vitro for its antibacterial activity against Haemophilus influenzae NCTC 4560 strain.; assay type: functional
Staphylococcus aureus [2] = assay: Compound was tested in vitro for its antibacterial activity against Staphylococcus aureus 561037 strain.; assay type: functional
Enterococcus faecalis [3] = assay: Compound was tested in vitro for its antibacterial activity against Streptococcus faecalis FS5 strain.; assay type: functional
Escherichia coli [4] = assay: Compound was tested in vitro for its antibacterial activity against Escherichia coli NCIB 8879 strain.; assay type: functional
Escherichia coli [5] = assay: Compound was tested for its antibacterial activity against Escherichia coli NCIB 8879 strain.; assay type: functional
Enterobacter = assay: Compound was tested for its antibacterial activity against Enterobacter 250002 strain.; assay type: functional
Haemophilus influenzae [6] = assay: Compound was tested for its antibacterial activity against Haemophilus influenzae NCTC 4560 strain.; assay type: functional
Klebsiella aerogenes = assay: Compound was tested for its antibacterial activity against Klebsiella aerogenes 331001 strain.; assay type: functional
Salmonella typhimurium = assay: Compound was tested for its antibacterial activity against Salmonella Typhimurium 538003 strain.; assay type: functional, Salmonella enterica subsp. enterica serovar Typhimurium; conditions: Salmonella enterica
Staphylococcus aureus [7] = assay: Compound was tested for its antibacterial activity against Staphylococcus aureus NCIB 8625 strain.; assay type: functional
Serratia marcescens = assay: Compound was tested for its antibacterial activity against Serratia marcescens ATCC 14756 strain.; assay type: functional
Enterococcus faecalis [8] = assay: Compound was tested for its antibacterial activity against Streptococcus faecalis 58511 strain.; assay type: functional
Escherichia coli [9] = assay: In vivo antibacterial activity was measured relative to alafosfalin against Escherichia coli 281007 strain after po administration.; assay type: functional
In short: (§1)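 Mouse septicaemia model infected with E. coli 281007. Compound was dosed at 1, 3 and 5 h after infection, orally (po) for line 13 and subcutaneously (sc) for line 14. Activity is the relative molar activity of the analogue versus the L-Ala-L-Ala(P) reference, with both CD50 values taken in µmol/kg.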

Escherichia coli [10] = assay: In vivo antibacterial activity was measured relative to alafosfalin against Escherichia coli 281007 strain after sc administration.; assay type: functional; in short: as §1

SMILES | MIC (Haemophilus influenzae [1]) [µg/mL] | MIC (Staphylococcus aureus [2]) [µg/mL] | MIC (Enterococcus faecalis [3]) [µg/mL] | MIC (Escherichia coli [4]) [µg/mL] | MIC (Escherichia coli [5]) [µg/mL] | MIC (Enterobacter) [µg/mL] | MIC (Haemophilus influenzae [6]) [µg/mL] | MIC (Klebsiella aerogenes) [µg/mL] | MIC (Salmonella typhimurium) [µg/mL] | MIC (Staphylococcus aureus [7]) [µg/mL] | MIC (Serratia marcescens) [µg/mL] | MIC (Enterococcus faecalis [8]) [µg/mL] | CD50 (Escherichia coli [9]) [relative molar activity] | CD50 (Escherichia coli [10]) [relative molar activity]
C[C@H](N)C(=O)N[C@@H](C)C(=O)N[C@@H](C)C(=O)N[C@H](C)P(=O)(O)O | 0.06 (≈ 0.177 µM) | 32 (≈ 94.6 µM) | 0.25 (≈ 0.739 µM) | 0.12 (≈ 0.355 µM) | – | – | – | – | – | – | – | – | – | –
CCC[C@H](NC(=O)[C@H](CCC)NC(=O)[C@@H](NC)C(C)C)C(=O)N[C@H](C)P(=O)(O)O | 0.25 (≈ 0.573 µM) | > 128 | 8 (≈ 18.3 µM) | 16 (≈ 36.7 µM) | – | – | – | – | – | – | – | – | – | –
CCC[C@H](NC)C(=O)N[C@@H](CCC)C(=O)N[C@@H](CCC)C(=O)N[C@H](C)P(=O)(O)O | 0.25 (≈ 0.573 µM) | 8 (≈ 18.3 µM) | 0.06 (≈ 0.137 µM) | 0.5 (≈ 1.15 µM) | – | – | – | – | – | – | – | – | – | –
C[C@@H](NC(=O)[C@@H](N)CCS(C)(=O)=O)P(=O)(O)O | – | – | – | – | 16 (≈ 55.5 µM) | > 128 | 32 (≈ 111 µM) | 32 (≈ 111 µM) | > 128 | 32 (≈ 111 µM) | > 128 | 4 (≈ 13.9 µM) | – | –
C[C@@H](NC(=O)[C@@H](N)Cc1cccs1)P(=O)(O)O | – | – | – | – | 0.5 (≈ 1.8 µM) | 1 (≈ 3.59 µM) | 32 (≈ 115 µM) | 0.25 (≈ 0.898 µM) | 4 (≈ 14.4 µM) | 32 (≈ 115 µM) | 4 (≈ 14.4 µM) | 2 (≈ 7.19 µM) | – | –
C[C@@H](NC(=O)[C@@H](N)CCCCN=C(N)N)P(=O)(O)O | – | – | – | – | 0.25 (≈ 0.847 µM) | 2 (≈ 6.77 µM) | 64 (≈ 217 µM) | 0.12 (≈ 0.406 µM) | 2 (≈ 6.77 µM) | 128 (≈ 433 µM) | 2 (≈ 6.77 µM) | 2 (≈ 6.77 µM) | – | –
CSC[C@H](N)C(=O)N[C@H](C)P(=O)(O)O | – | – | – | – | 0.03 (≈ 0.124 µM) | 0.03 (≈ 0.124 µM) | 4 (≈ 16.5 µM) | 0.03 (≈ 0.124 µM) | 0.25 (≈ 1.03 µM) | 16 (≈ 66.1 µM) | 0.5 (≈ 2.06 µM) | 2 (≈ 8.26 µM) | – | –
CCC[C@H](N)C(=O)N[C@H](C)P(=O)(O)O | 4 (≈ 17.8 µM) | 8 (≈ 35.7 µM) | 1 (≈ 4.46 µM) | 0.03 (≈ 0.134 µM) | 0.03 (≈ 0.134 µM) | 0.25 (≈ 1.12 µM) | 4 (≈ 17.8 µM) | 0.015 (≈ 0.0669 µM) | 0.25 (≈ 1.12 µM) | 8 (≈ 35.7 µM) | 0.5 (≈ 2.23 µM) | 1 (≈ 4.46 µM) | 1.1 | 8.8
CNCC(=O)N[C@@H](C)C(=O)N[C@@H](C)C(=O)N[C@H](C)P(=O)(O)O | 0.03 (≈ 0.0887 µM) | > 128 | 0.06 (≈ 0.177 µM) | 0.016 (≈ 0.0473 µM) | – | – | – | – | – | – | – | – | 1.05 | 8
C[C@@H](NC(=O)[C@@H](N)CS)P(=O)(O)O | – | – | – | – | 32 (≈ 140 µM) | > 128 | > 128 | 16 (≈ 70.1 µM) | > 128 | > 128 | > 128 | > 128 | – | –
C[C@H](N)C(=O)N[C@@H](C)P(=O)(O)O [ALAFOSFALIN] | 4 (≈ 20.4 µM) | 4 (≈ 20.4 µM) | 2 (≈ 10.2 µM) | 0.5 (≈ 2.55 µM) | 1 (≈ 5.1 µM) | 1 (≈ 5.1 µM) | 64 (≈ 326 µM) | 0.5 (≈ 2.55 µM) | 64 (≈ 326 µM) | 32 (≈ 163 µM) | 8 (≈ 40.8 µM) | 2 (≈ 10.2 µM) | 1 | 1
